Test results published in BindingDB's records for doi:10.1021/jm049559q (Tibotec, 2005).

Each compound was assayed against Integrase (Human immunodeficiency virus 1, UniProt Q7ZJM1) (assay: Log of inhibitory concentration against human immunodeficiency virus type 1 integrase).
Outline: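 Strand transfer ELISA using recombinant His-tagged HIV-1 integrase expressed in E. coli BL21(DE3). 20 nM biotinylated processed viral DNA substrate is preincubated with 300 nM integrase for 5 min at 37 °C. Serial compound dilutions and 50 nM target DNA are then added in 20 mM Hepes pH 7.5, 25 mM NaCl, 5 mM MnCl2, 2 mM DTT, 50 µg/mL BSA and incubated 2 h at 37 °C. Products are captured on streptavidin plates, detected with anti-FITC peroxidase antibody and read by chemiluminescence.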

Integrase, sequence (Q7ZJM1 whole entry): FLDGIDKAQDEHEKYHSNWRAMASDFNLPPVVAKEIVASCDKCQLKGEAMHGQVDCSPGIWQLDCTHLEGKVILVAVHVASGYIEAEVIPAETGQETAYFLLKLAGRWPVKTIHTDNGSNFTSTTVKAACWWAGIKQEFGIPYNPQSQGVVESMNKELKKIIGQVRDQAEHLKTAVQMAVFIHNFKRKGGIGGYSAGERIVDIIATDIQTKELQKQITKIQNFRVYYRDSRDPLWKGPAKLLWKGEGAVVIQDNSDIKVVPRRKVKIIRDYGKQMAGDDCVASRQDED

| Compound | IC50 [nM] |
| --- | --- |
| COc1ccc(Cn2c(=O)c3c(=O)c4[nH]cc[nH]c4c(=O)c3c2=O)cc1 | 562 |
| O=c1c2[nH]cc[nH]c2c(=O)c2c(=O)n(CCc3ccccc3)c(=O)c12 | 2040 |
| O=c1c2[nH]cc[nH]c2c(=O)c2c(=O)n(Cc3cccc(F)c3)c(=O)c12 | 562 |
| O=c1c2[nH]cc[nH]c2c(=O)c2c(=O)n(CCc3ccc4c(c3)OCO4)c(=O)c12 | 1410 |
| O=c1c2[nH]cc[nH]c2c(=O)c2c(=O)n(Cc3ccc(OC(F)(F)F)cc3)c(=O)c12 | 2040 |
| O=c1c2[nH]cc[nH]c2c(=O)c2c(=O)n(Cc3cccc(C(F)(F)F)c3)c(=O)c12 | 427 |
| O=c1c2[nH]cc[nH]c2c(=O)c2c(=O)n(Cc3ccc4c(c3)OCO4)c(=O)c12 | 562 |

Further compounds by falling IC50, results first:

| IC50 [nM] | Compound |
| --- | --- |
| 427 | COc1cccc(Cn2c(=O)c3c(=O)c4[nH]cc[nH]c4c(=O)c3c2=O)c1OC |
| 427 | COc1ccc(Cn2c(=O)c3c(=O)c4[nH]cc[nH]c4c(=O)c3c2=O)c(OC)c1 |
| 417 | O=c1c2[nH]cc[nH]c2c(=O)c2c(=O)n(Cc3ccc(Cl)cc3)c(=O)c12 |
| 417 | O=c1c2[nH]cc[nH]c2c(=O)c2c(=O)n(Cc3ccc(F)cc3)c(=O)c12 |
